Experimental data from ChEMBL document CHEMBL3227929, “Synthesis and evaluation for diuretic activity of 1-substituted 6-chloro-5-sulfamylindolines” (1979).

Key:
Format in all cases: functional
[1] = tested on: Rattus norvegicus; assay: Diuretic activity in Wistar rat assessed as potassium level in excreted urine at 50 mg/kg, po measured after 5 to 24 hrs by flame photometric analysis relative to urea-treated control
How it was run: (§1)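 Female Wistar rats (150-200 g), groups of six, fasted 16 h, dosed orally at 50 mg/kg in 1% saline (15 mL/kg). Housed singly in metabolic cages with water ad libitum. Urine collected 0-5 h and 5-24 h. Na+ and K+ measured by flame photometry as mean mequiv, volume as mean mL. Each expressed as a ratio to a urea group (1000 mg/kg) run alongside vehicle control.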

[2] = tested on: Rattus norvegicus; assay: Diuretic activity in Wistar rat assessed as sodium level in excreted urine at 50 mg/kg, po measured after 5 to 24 hrs by flame photometric analysis relative to urea-treated control; how it was run: as §1
[3] = tested on: Rattus norvegicus; assay: Diuretic activity in Wistar rat assessed as sodium level in excreted urine at 50 mg/kg, po measured after 0 to 5 hrs by flame photometric analysis relative to urea-treated control; how it was run: as §1
[4] = tested on: Rattus norvegicus; assay: Diuretic activity in Wistar rat assessed as potassium level in excreted urine at 50 mg/kg, po measured after 0 to 5 hrs by flame photometric analysis relative to urea-treated control; how it was run: as §1
[5] = tested on: Rattus norvegicus; assay: Diuretic activity in Wistar rat assessed as volume of excreted urine at 50 mg/kg, po measured after 5 to 24 hrs relative to urea-treated control; how it was run: as §1
[6] = tested on: Rattus norvegicus; assay: Diuretic activity in Wistar rat assessed as volume of excreted urine at 50 mg/kg, po measured after 0 to 5 hrs relative to urea-treated control; how it was run: as §1

SMILES	Ratio [1]	Ratio [2]	Ratio [3]	Ratio [4]	Ratio [5]	Ratio [6]
NS(=O)(=O)c1cc(C(=O)NN2CCc3cc(S(N)(=O)=O)c(Cl)cc32)ccc1Cl	1.18	1.24	1.47	1.09	1.26	0.99
NS(=O)(=O)c1cc2c(cc1Cl)N(C(=O)c1ccco1)CC2	1.23	1.2	0.46	0.38	0.87	0.31
NS(=O)(=O)c1cc2c(cc1Cl)N(Cc1ccccc1)CC2	1.2	1.3	1	0.73	1.8	0.77
NS(=O)(=O)c1cc2c(cc1Cl)N(Cc1ccco1)CC2	1.29	1.09	0.29	0.24	1	0.15
NS(=O)(=O)c1cc2c(cc1Cl)N=CNS2(=O)=O [CHLOROTHIAZIDE]	1	1.1	1.9	1.5	1	1.3
CC(=O)N1CCc2cc(S(N)(=O)=O)c(Cl)cc21	1.1	1.09	0.63	0.53	0.72	0.53
CCCC(=O)N1CCc2cc(S(N)(=O)=O)c(Cl)cc21	1.17	1.3	1.04	0.53	0.96	0.54
NS(=O)(=O)c1cc(C(=O)O)c(NCc2ccco2)cc1Cl [FUROSEMIDE]	1.31	0.96	9.63	1.12	1.08	2.75
Cl.NS(=O)(=O)c1cc2c(cc1Cl)NCC2	0.83	1.02	0.95	0.76	0.94	0.62
NS(=O)(=O)c1cc2c(cc1Cl)N(C(=O)c1ccccc1)CC2	1.1	1.08	0.79	0.41	0.85	0.83
CCCCN1CCc2cc(S(N)(=O)=O)c(Cl)cc21	1.06	1.15	0.98	0.78	0.9	0.7
